Activity calls are given as the source filed them. No cut-off for these calls is given here.
Tests used:
[1] = species on record: Rattus norvegicus; assay: Inhibitory dose by PCA test […].; type: functional; conditions: read-out: ID50 (the source's name)
Method in brief: (§1)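 Rat passive cutaneous anaphylaxis. Female rats (100 g) sensitized intradermally with 0.1 mL rat anti-egg albumin reaginic serum diluted in saline. After 24 h, rats were challenged i.v. with egg albumin, Evans Blue and saline, with the compound in saline given in the same injection. Reactions measured at 20 min; groups of five. ID50 taken from a log-dose regression of 20–80% inhibition.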

[2] = test system: Canis familiaris; assay: Percent inhibition by dog hypotension screen assay at 10 ug/Kg per min for 15 min.; type: functional; conditions: Canis lupus familiaris, 0.25 h
[3] = test system: Canis familiaris; assay: Activity index by dog hypotension screen assay at 10 ug/Kg per min for 15 min.; type: functional, Canis lupus familiaris
[4] = species on record: Rattus norvegicus; assay: Potency ratio to that of sodium cromoglycate (1.0) using PCA test.; type: functional
Method in brief: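 Passive cutaneous anaphylaxis in female rats sensitized with reaginic anti-egg albumin serum and challenged i.v. at 24 h with antigen plus Evans Blue. Compound in saline was co-injected with antigen; groups of five. Sodium cromoglycate ID50 was determined in each experiment. Potency ratio = ID50(sodium cromoglycate)/ID50(compound), with ID50s from regression lines of inhibition against log dose.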

[5] = test system: Canis familiaris; assay: Percent inhibition was evaluated by dog hypotension screen assay at 50 ug/Kg per min for 15 min; type: functional; conditions: Canis lupus familiaris, 0.25 h
[6] = test system: Canis familiaris; assay: Activity index was evaluated by dog hypotension screen assay at 50 ug/Kg per min for 15 min; type: functional, Canis lupus familiaris
[7] = test system: Canis familiaris; assay: Activity index was evaluated by dog hypotension screen assay at 20 ug/Kg per min for 15 min; type: functional, Canis lupus familiaris
[8] = species on record: Rattus norvegicus; assay: Ability to inhibit histamine release from rat peritoneal mast cells; type: functional
[9] = test system: Monkey; assay: (§2) Ability to inhibit histamine release from monkey lung lavage cells; type: functional, Cercopithecidae
[10] = species on record: Rattus norvegicus; assay: Ability to inhibit histamine release from rat peritoneal mast cells using PCA assay.; type: functional; method in brief: as §1
[11] = species on record: Rattus norvegicus; assay: Compound was evaluated to induce phosphorylation of the 78000 molecular weight mast cell protein; Active to induce phosphorylation; type: functional
[12] = test system: Monkey; assay: as §2; type: functional; conditions: Cercopithecidae, in Primates
[13] = species on record: Canis familiaris; assay: Relative activity in dog hypotension; type: functional, Canis lupus familiaris
[14] = species on record: Rattus norvegicus; assay: Ability to inhibit histamine release from rat peritoneal mast cells.; type: functional
[15] = test system: Canis familiaris; assay: Percent inhibition was evaluated by dog hypotension screen assay at 10 ug/Kg per min for 15 min; inactive; type: functional, organism-based; conditions: Canis lupus familiaris
Method in brief: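 In anaesthetized beagles (pentobarbitone 30 mg/kg i.v.), hypotensive responses to a standardized bolus of sodium cromoglycate were established. Test compound was infused i.v. for 15 min, and the cromoglycate bolus was repeated at the end of the infusion and every 30 min over 3 h. Percent inhibition was expressed as area under the curve over 3 h; single experiments.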

Row | Compound | ED50 [1] [mg/kg] | inhibition in vivo at 10 µg/kg/min [2] [%] | Activity index [3] | Potency ratio [4] | also measured
1 | CCCc1c2nc(C(=O)[O-])cc(NCC)c2cc2c(=O)cc(C(=O)[O-])oc12.[Na+].[Na+] | 0.18 | 42 | 4.2 | 13.8 | 
2 | CCCc1c2nc(C(=O)[O-])cc(O)c2cc2c(=O)ccoc12.[Na+] | 0.78 |  |  | 6.5 | 
3 | CC(C)CCn1c(C(=O)O)cc(=O)c2cc3c(=O)cc(C(=O)O)oc3cc21 | 2.05 |  |  | 0.54 | inhibition in vivo at 50 µg/kg/min [5]: 68%; Activity index [6]: 1.4
4 | CCCc1c2nc(C(=O)[O-])ccc2cc2c(=O)cc(C(=O)[O-])oc12.[Na+].[Na+] | 7.11 | 38 | 3.8 | 0.35 | 
5 | CCCc1c2nc(C(=O)[O-])cc(N)c2cc2c(=O)cc(C(=O)[O-])oc12.[Na+].[Na+] | 0.31 |  |  | 8.25 | Activity index [7]: 4.1
6 | CCCc1c2oc(C(=O)[O-])cc(=O)c2cc2c(=O)cc(C(=O)[O-])n(C)c12.[Na+].[Na+] | 0.21 | 55 | 5.5 | 6.6 | 
7 | CCCc1c2nc(C(=O)[O-])cc(Nc3ccccc3)c2cc2c(=O)cc(C(=O)[O-])oc12.[Na+].[Na+] | 0.57 |  |  | 3.47 | Activity index [7]: 3
8 | CCCc1c2nc(C(=O)[O-])cc(OC)c2cc2c(=O)cc(C(=O)[O-])oc12.[Na+].[Na+] | 0.3 | 43 | 4.3 | 8.35 | 
9 | CCCc1c2oc(C(=O)[O-])cc(=O)c2cc2c(=O)cc(C(=O)[O-])n(CCC)c12.[Na+].[Na+] | 3.71 | 28 | 2.8 | 0.43 | 
10 | CCCc1c2nc(C(=O)[O-])cc(N(C)C(C)=O)c2cc2c(=O)cc(C(=O)[O-])oc12.[Na+].[Na+] | 4.02 |  |  | 0.88 | Activity index [7]: 1
11 | C=CCc1c2nc(C(=O)[O-])cc(Cl)c2cc2c(=O)cc(C(=O)[O-])oc12.[Na+].[Na+] | 2.4 | 21 | 2.1 | 1.09 | 
12 | O=C([O-])c1cc(O)c2cc3c(=O)cc(C(=O)[O-])oc3cc2n1.[Na+].[Na+] | 0.22 | 78 | 7.8 | 11.6 | 
13 | CCCc1c2nc(C(=O)[O-])cc(S(=O)(=O)c3ccccc3)c2cc2c(=O)cc(C(=O)[O-])oc12.[Na+].[Na+] | 0.3 | 39 | 3.9 | 9.9 | 
14 | CCCc1c2nc(C(=O)[O-])cc(Br)c2cc2c(=O)cc(C(=O)[O-])oc12.[Na+].[Na+] | 0.55 | 48 | 4.8 | 4.62 | 
15 | CCCc1c2nccc(Cl)c2cc2c(=O)cc(C(=O)[O-])oc12.[Na+] | 5.38 | 48 | 4.8 | 0.2 | 
16 | CCCc1c2nc(C(=O)[O-])cc(Oc3ccccc3)c2cc2c(=O)cc(C(=O)[O-])oc12.[Na+].[Na+] | 1.12 | 68 | 6.8 | 1.75 | 

Row | Compound | ED50 [1] [mg/kg] | inhibition in vivo at 10 µg/kg/min [2] [%] | Activity index [3] | Potency ratio [4] | also measured
17 | CCCc1c2nc(C(=O)[O-])cc(SCC)c2cc2c(=O)cc(C(=O)[O-])oc12.[Na+].[Na+] | 0.14 | 59 | 5.9 | 11.1 | 
18 | CCCc1c2nc(C(=O)[O-])cc(OCC)c2cc2c(=O)cc(C(=O)[O-])oc12.[Na+].[Na+] | 0.3 | 32 | 3.2 | 8.47 | 
19 | CCCc1c2nc(C(=O)O)cc(C)c2cc2c(=O)cc(C(=O)O)oc12 | 0.71 | 66 | 6.6 | 2.97 | 
20 | CCCc1c2nc(C(=O)[O-])cc(N3CCCC3)c2cc2c(=O)cc(C(=O)[O-])oc12.[Na+].[Na+] | 0.86 | 57 | 5.7 | 4.13 | 
21 | Cc1c2nc(C(=O)[O-])cc(O)c2cc2c(=O)cc(C(=O)[O-])oc12.[Na+].[Na+] | 0.11 | 66 | 6.6 | 12.7 | 
22 | CCCc1c2nc(C(=O)[O-])cc(NC)c2cc2c(=O)cc(C(=O)[O-])oc12.[Na+].[Na+] | 0.22 |  |  | 7.13 | Potency [8]: 6; Relative potency [9]: 35; Activity index [7]: 4; Potency [10]: 7.1; Potency [11]: Active to induce phosphorylation; IC30 [12]: 28.5 µM; Relative activity [13]: 1.25
23 | CCCc1c2nccc(O)c2cc2c(=O)cc(C(=O)[O-])oc12.[Na+] | 6.03 |  |  | 0.35 | 
24 | CCCc1c(C(=O)[O-])nc2c(CCC)c3oc(C(=O)[O-])cc(=O)c3cc2c1O.[Na+].[Na+] | 0.14 | 6 | 0.6 | 10.9 | 
25 | CC=Cc1c2oc(C(=O)O)cc(=O)c2cc2c(=O)cc(C(=O)O)n(CC)c12 |  | 84 |  |  | 
26 | CCCc1c2oc(C(=O)[O-])cc(=O)c2cc2c(=O)cc(C(=O)[O-])n(CC)c12.[Na+].[Na+] [NEDOCROMIL SODIUM] | 0.95 | 60 | 6 | 1.1 | Relative potency [9]: 190; Potency [14]: 1; Potency [10]: 1.1; Potency [11]: Active to induce phosphorylation; IC30 [12]: 5.2 µM; Relative activity [13]: 1.9
27 | CCCc1c2nc(C(=O)[O-])cc(O)c2cc2c(=O)cc(C(=O)[O-])oc12.[Na+].[Na+] | 0.03 | 65 | 6.5 | 80 | 
28 | CCCc1c2nc(C(=O)[O-])cc(Cl)c2cc2c(=O)cc(C(=O)[O-])oc12.[Na+].[Na+] | 1.38 | 72 | 7.2 |  | 
29 | O=C([O-])c1cc(Cl)c2cc3c(=O)cc(C(=O)[O-])oc3cc2n1.[Na+].[Na+] | 4.23 |  | 0 | 0.72 | inhibition [15]: inactive
30 | CCCc1c(C(=O)[O-])nc2c(CCC)c3oc(C(=O)[O-])cc(=O)c3cc2c1Cl.[Na+].[Na+] | 2.45 |  | 0 | 1.14 | inhibition [15]: inactive
31 | CCCc1c2nc(C(=O)[O-])cc(Sc3ccccc3)c2cc2c(=O)cc(C(=O)[O-])oc12.[Na+].[Na+] | 1.87 | 66 | 6.6 | 1.78 | 
32 | CCn1c(C(=O)[O-])cc(=O)c2cc3c(=O)cc(C(=O)[O-])oc3cc21.[Na+].[Na+] | 10 | 76 | 7.6 | 0.16 | 

Reference: ChEMBL document CHEMBL1122868, “New antiallergic pyrano [3,2-g]quinoline-2,8-dicarboxylic acids with potential for the topical treatment of asthma” (1985)
